From PubChem BioAssay
CXCR6 inh = blocks human CXCR6 beta-arrestin recruitment. O00574. CHO-K1 PathHunter CXCR6 beta-arrestin, luminescence. inhibition, % at 20 µM. 360,000 compounds, 0.36% hits. AID 602244; in the data active means inhibition above about 34%, passing the limit was not always enough;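 further: antagonist mode with CXCL16 agonist at 10 nM final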
CCR6 antagonist = blocks CCL20-driven beta-arrestin recruitment at human CCR6; P51684; CHO-K1 CCR6 PathHunter beta-arrestin, luminescence, CCL20-stimulated; inhibition, % at 20 µM; 340,000 compounds, 0.49% hits; AID 493098;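 active means compounds whose inhibition of the agonist-driven luminescence signal at 20 µM reaches about 50%, limit read from the data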;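 further: cells stimulated with CCL20 at 14 nM final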
EBI2 antag = blocks human EBI2 receptor beta-arrestin signaling; EBI2 beta-arrestin recruitment, luminescence, 7a,25-OHC stimulated; inhibition, % at 5 µM; 360,000 compounds, 0.81% hits; AID 651636; in the data active means inhibition above about 38%;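 further: enzyme fragment complementation signal reports receptor beta-arrestin coupling in cells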
m5-HT2A agonist = mouse HTR2A agonism via beta-arrestin recruitment; 360,000 compounds, 0.66% hits; CHO-K1 mHTR2A beta-arrestin complementation, luminescence; percent of 30 µM serotonin response; activation, % at 7.6 µM;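 active means activation above a run cutoff, the mean activation of all tested compounds plus 3 SD, cut at about 14% in these data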
APJ antagonist = blocks the human apelin receptor APJ; CHO-K1 APJ beta-arrestin complementation, luminescence; AID 2521; inhibition, % at 20 µM; P35414; 330,000 compounds, 0.32% hits;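 active means inhibition above about 40% at 20 µM, limit read from the data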;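 further: cells challenged with 10 nM apelin-13 agonist together with compound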
Target sequence (P35414 whole entry, looked up): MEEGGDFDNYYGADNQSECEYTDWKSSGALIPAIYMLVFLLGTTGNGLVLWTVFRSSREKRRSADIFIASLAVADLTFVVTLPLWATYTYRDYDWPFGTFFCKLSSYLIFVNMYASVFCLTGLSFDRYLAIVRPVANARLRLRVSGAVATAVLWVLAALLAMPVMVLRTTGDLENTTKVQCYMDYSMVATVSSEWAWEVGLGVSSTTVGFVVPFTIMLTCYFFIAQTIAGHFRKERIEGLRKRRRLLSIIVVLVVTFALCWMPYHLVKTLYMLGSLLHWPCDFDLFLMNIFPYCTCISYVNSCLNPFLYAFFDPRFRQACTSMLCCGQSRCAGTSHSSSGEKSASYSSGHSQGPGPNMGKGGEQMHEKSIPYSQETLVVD
APJ agonist = activates the human apelin receptor APJ; CHO-K1 APJ PathHunter beta-arrestin, luminescence; 0% DMSO wells, 100% apelin; activation, % at 20 µM; 330,000 compounds, 0.11% hits; AID 2520;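 active means activation more than six SD over the plate average, tested at 20 µM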
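Assay system: CHO-K1 cells stably expressing ProLink-tagged human APJ and arrestin–beta-gal acceptor. Compound dosing: 20 µM single point, 1% DMSO. Times: 16-18 h seeding, 90 min dark compound exposure, 60 min detection. Detection: beta-gal luminescence. Evaluation: APJ–arrestin association signal. Controls: negative DMSO alone, positive Apelin-13 at 10 nM.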
EBI2 conf = EBI2 (human) antagonism, single concentration confirmation; EBI2 beta-arrestin luminescence, 7a,25-OHC antagonism; 2,400 compounds, 29% hits; shares compounds with EBI2 antag; inhibition, % at 5 µM;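 active means inhibition of at least 50%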
EBI2 agonist = counter-screen for EBI2 antagonists: EBI2 agonist activity | activation, % at 5 µM | 2,400 tested, under 10 active | EBI2-expressing cells, agonist mode, luminescence, 60 min; 0% vehicle, 100% 7α,25-dihydroxycholesterol control | shares compounds with EBI2 antag | AID 652000;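 active means activation of at least 50%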
bGal cs = beta-galactosidase inhibition counter-screen | inhibition, % at 5 µM | purified beta-galactosidase, luminescent Galacton Star, 15 min | shares compounds with EBI2 antag | 2,400 compounds, 1% hits;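 active means replicate-average signal at least 3 plate SD below neutral wells, shown as high inhibition, flagging enzyme-inhibiting false positives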;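 further: higher means stronger loss of beta-gal luminescence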
Of the large screens only hits and unclear results are named; the others gave an inactive call (follow-up assays come after a bar, where shown). This is a sample that favours compounds with a hit; in the whole collection about 2.1% have one here.

CCCCOc1ccc(C(=O)NCC(=O)NNC(=O)C2COc3ccccc3O2)cc1 (stereo unspecified)	none
Cc1ccccc1N=Nc1ccc(O)c2ncccc12	none (no result: APJ antagonist, APJ agonist)
COc1ccccc1NC(=O)CCC(=O)OCc1cccc([N+](=O)[O-])c1	none
CN(C)c1ccc(-c2noc(C3CCN(S(=O)(=O)c4ccc(C(=O)O)cc4)CC3)n2)cc1	none
COc1ccccc1N1CCN(C(=O)c2cc(-c3ccccc3O)on2)CC1	none
COc1ccc(OC)c(NC(=O)C2(C)CCN2C(=O)CCC2CCCC2)c1 (stereo unspecified)	none (no result: CCR6 antagonist, APJ antagonist, APJ agonist)
CCOC(=O)N1CCN(C(=O)c2cc3cc(C)ccc3[nH]2)CC1	EBI2 antag 88.1 | EBI2 conf 67.2 | EBI2 agonist inactive | bGal cs inactive
N#C/C(=C(\O)Cc1ccccc1)c1nc2ccccc2[nH]1	none
COc1ccc(OC)c(S(=O)(=O)N2CCN(C(=O)NC3CCCCC3)CC2)c1	none
Cc1ccc(/C=N/NC(=O)CSCc2ccc(Cl)cc2)cc1	EBI2 antag 62 | EBI2 conf inactive | EBI2 agonist inactive | bGal cs inactive
COc1ccc(OCC(=O)N2CCC(Cc3ccccc3)CC2)cc1	EBI2 antag 92 | EBI2 conf 77 | EBI2 agonist inactive | bGal cs inactive
CCOC(=O)c1cnn(-c2nc(-c3ccc(C)cc3)cs2)c1C(F)(F)F	EBI2 antag 45.0 (no result: APJ antagonist, APJ agonist) | EBI2 conf inactive | EBI2 agonist inactive | bGal cs inactive
COc1ccc(NC(=O)C2CCC(CNS(=O)(=O)c3cccs3)CC2)cc1 (stereo unspecified)	EBI2 antag 47 | EBI2 conf inactive | EBI2 agonist inactive | bGal cs inactive
Cc1ccc(C2CCN(C(=O)Nc3ccccc3)C2)cc1 (stereo unspecified)	EBI2 antag 60.3 | EBI2 conf inactive | EBI2 agonist inactive | bGal cs inactive
O=C(c1ccc(-c2ccccc2)cc1)N1CCN(c2ncccn2)CC1	EBI2 antag 49.5 | EBI2 conf inactive | EBI2 agonist inactive | bGal cs inactive
Cc1cc2oc(=O)cc(CN(Cc3ccccc3)Cc3ccccc3)c2cc1Cl	EBI2 antag 52.2 (no result: CCR6 antagonist, APJ antagonist, APJ agonist) | EBI2 conf 51.2 | EBI2 agonist inactive | bGal cs inactive
CSc1ccc(C(=S)N2CCN(C(c3ccccc3)c3ccccc3)CC2)cc1	EBI2 antag 83 | EBI2 conf inactive | EBI2 agonist inactive | bGal cs inactive
O=C(CC12CC3CC(CC(Br)(C3)C1)C2)NC1CCCC1	none
S=C(NCCc1ccccc1)N1CCN(C(c2ccccc2)c2ccccc2)CC1	EBI2 antag 54 | EBI2 conf inactive | EBI2 agonist inactive | bGal cs inactive
CSc1ccc(/C=N/NC(=O)CN2CCN(Cc3ccc(Cl)cc3)CC2)cc1	EBI2 antag 50 | EBI2 conf inactive | EBI2 agonist inactive | bGal cs inactive
O=C(CSc1ccc(Br)cc1)N1CCN(C(=O)c2ccco2)CC1	EBI2 antag 83 | EBI2 conf 69 | EBI2 agonist inactive | bGal cs inactive
COc1ccc(C(C[N+](=O)[O-])c2c(-c3ccccc3)cc3ccccn23)cc1OC (stereo unspecified)	none
O=C(Nc1ccc(Cl)cc1)N1CCC(c2ccccc2)C1 (stereo unspecified)	EBI2 antag 86.8 | EBI2 conf 54.9 | EBI2 agonist inactive | bGal cs inactive
C/C(=N\NC(=O)c1ccc(CN2CCc3ccccc3C2)cc1)c1ccccc1O	none
Cc1cc(SCC(=O)N/N=C/c2cccnc2)nc2c(C)cccc12	EBI2 antag 65 | EBI2 conf inactive | EBI2 agonist inactive | bGal cs inactive
